Experimental data reported in ChEMBL document CHEMBL1152312, “Neopyrrolomycins with broad spectrum antibacterial activity” (2009).
Converted amounts (≈) assume the structure as drawn. The source made the active and inactive calls. The calls are words filed in the database; no cut-off is given here.

Columns and labels:
Pseudomonas aeruginosa [1] = test: Antibacterial activity against Pseudomonas aeruginosa 27853 by microdilution method; format: functional
Outline: (§1)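 MIC determined by CLSI broth microdilution; organisms were ATCC strains and clinical isolates.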

Staphylococcus aureus [2] = test: Antibacterial activity against methicillin-sensitive Staphylococcus aureus 29213 by microdilution method; format: functional
Outline: (§2)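 MIC values from CLSI broth microdilution. Strains came from the ATCC collection and from clinical isolates.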

HepG2 = test: Cytotoxicity against human HepG2 cells assessed as effect on cell viability at 43 ug/mL after 48 hrs by celltiter glow assay; format: functional, cell-based
Outline: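 HepG2 grown in MEM with 10% heat-inactivated FBS, 0.10 mM nonessential amino acids, 1 mM pyruvate, 37 °C, 5% CO2. Seeded at 1.25 × 10^5 cells/mL 24 h before treatment. DMSO-dissolved compounds tested over 0.6–128 µg/mL (1% final DMSO) for 48 h. Luminescent CellTiter-Glo viability read-out relative to DMSO control; CC90 taken.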

Escherichia coli [3] = test: Antibacterial activity against Escherichia coli 25922 by microdilution method; format: functional; outline: as §1
Streptococcus pneumoniae [4] = test: Antibacterial activity against Streptococcus pneumoniae 49619 by microdilution method; format: functional; outline: as §1
Staphylococcus aureus [5] = test: Antibacterial activity against methicillin-sensitive Staphylococcus aureus 6538 by microdilution method; format: functional; outline: as §2
Klebsiella pneumoniae [6] = test: Antibacterial activity against Klebsiella pneumoniae 4352 by microdilution method; format: functional; outline: as §1
Escherichia coli [7] = test: Antibacterial activity against Escherichia coli 1411 by microdilution method; format: functional; outline: as §1
Staphylococcus aureus [8] = test: Antibacterial activity against methicillin-resistant Staphylococcus aureus 43300 by microdilution method; format: functional; outline: as §2
Enterococcus faecium [9] = test: Antibacterial activity against vancomycin-resistant Enterococcus faecium 700221 by microdilution method; format: functional; outline: as §2
NHDF = test: Cytotoxicity against NHDF cells after 48 hrs by celltiter glow assay; format: functional; conditions: Homo sapiens
Outline: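 Fibroblasts kept at 37 °C, 5% CO2 in FGM-2 medium, passage ≤16. Seeded at 1.25 × 10^5 cells/mL 24 h before dosing. Compounds dissolved in DMSO, tested 0.6–128 µg/mL at 1% final DMSO for 48 h. Viability by CellTiter-Glo luminescence, expressed as percent of DMSO control.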

Streptococcus agalactiae = test: Antibacterial activity against Streptococcus agalactiae 2033 by microdilution method; format: functional; outline: as §2
Escherichia coli [10] = test: Antibacterial activity against extended spectrum beta-lactamase-producing Escherichia coli 2269 by microdilution method; format: functional; outline: as §2
Staphylococcus aureus [11] = test: Antibacterial activity against methicillin-resistant Staphylococcus aureus 1137 by microdilution method; format: functional; outline: as §2
Enterococcus faecium [12] = test: Antibacterial activity against vancomycin-sensitive Enterococcus faecium 843 by microdilution method; format: functional; outline: as §2
Staphylococcus aureus [13] = test: Antibacterial activity against Linezolid, methicillin-resistant Staphylococcus aureus 1725 by microdilution method; format: functional; outline: as §2
Klebsiella pneumoniae [14] = test: Antibacterial activity against ampicillin beta-lactamase, multidrug-resistant Klebsiella pneumoniae 2262 by microdilution method; format: functional; outline: as §2
Staphylococcus aureus [15] = test: Antibacterial activity against vancomycin-intermediate Staphylococcus aureus 2018 by microdilution method; format: functional; outline: as §2
Enterococcus faecium [16] = test: Antibacterial activity against vancomycin-resistant Enterococcus faecium 1254 by microdilution method; format: functional; outline: as §2
Haemophilus influenzae [17] = test: Antibacterial activity against ampicillin-resistant Haemophilus influenzae 1742 by microdilution method; format: functional; outline: as §2
Streptococcus pneumoniae [18] = test: Antibacterial activity against Streptococcus pneumoniae 1195 ATCC 49619 by microdilution method; format: functional; outline: as §2
Haemophilus influenzae [19] = test: Antibacterial activity against Haemophilus influenzae 1224 ATCC 49247 by microdilution method; format: functional; outline: as §2
Enterococcus faecalis = test: Antibacterial activity against vancomycin-resistant Enterococcus faecalis 846 by microdilution method; format: functional; outline: as §2
Streptococcus pneumoniae [20] = test: Antibacterial activity against penicillin-resistant Streptococcus pneumoniae 940 by microdilution method; format: functional; outline: as §2
Streptococcus pneumoniae [21] = test: Antibacterial activity against multidrug-resistant Streptococcus pneumoniae 933 by microdilution method; format: functional; outline: as §2
Moraxella catarrhalis = test: Antibacterial activity against Moraxella catarrhalis 557 by microdilution method; format: functional; outline: as §2
Staphylococcus aureus [22] = test: Antibacterial activity against community-acquired Staphylococcus aureus 2144 by microdilution method; format: functional; outline: as §2
Escherichia coli [23] = test: Antibacterial activity against Escherichia coli 102 ATCC 25922 by microdilution method; format: functional; outline: as §2
Streptococcus pneumoniae [24] = test: Antibacterial activity against quinolone-resistant Streptococcus pneumoniae 379 by microdilution method; format: functional; outline: as §2
[25] = tested on: Staphylococcus epidermidis; test: Antibacterial activity against Staphylococcus epidermidis 495 by microdilution method; format: functional; outline: as §2
Staphylococcus aureus [26] = test: Antibacterial activity against vancomycin-intermediate Staphylococcus aureus 2012 by microdilution method; format: functional; outline: as §2
Staphylococcus aureus [27] = test: Antibacterial activity against methicillin-sensitive Staphylococcus aureus 100 ATCC 29213 by microdilution method; format: functional; outline: as §2
Streptococcus pyogenes = test: Antibacterial activity against Streptococcus pyogenes 723 by microdilution method; format: functional; outline: as §2
Streptococcus pneumoniae [28] = test: Antibacterial activity against penicillin-susceptible Streptococcus pneumoniae 866 by microdilution method; format: functional; outline: as §2
[29] = tested on: Staphylococcus epidermidis; test: Antibacterial activity against methicillin-resistant Staphylococcus epidermidis 1452 by microdilution method; format: functional; outline: as §2
Streptococcus pneumoniae [30] = test: Antibacterial activity against quinolone-resistant Streptococcus pneumoniae 376 by microdilution method; format: functional; outline: as §2
Pseudomonas aeruginosa [31] = test: Antibacterial activity against Pseudomonas aeruginosa 1473 by microdilution method; format: functional; outline: as §2
Klebsiella pneumoniae [32] = test: Antibacterial activity against Klebsiella pneumoniae 2239 by microdilution method; format: functional; outline: as §2
[33] = tested on: Staphylococcus epidermidis; test: Antibacterial activity against methicillin-sensitive Staphylococcus epidermidis 1597 by microdilution method; format: functional; outline: as §2
Staphylococcus aureus [34] = test: Antibacterial activity against methicillin-resistant Staphylococcus aureus 2170 by microdilution method; format: functional; outline: as §2
[35] = tested on: Haemophilus parainfluenzae; test: Antibacterial activity against Haemophilus parainfluenzae 2319 ATCC 7901 by microdilution method; format: functional; outline: as §2
Streptococcus pneumoniae [36] = test: Antibacterial activity against penicillin-resistant Streptococcus pneumoniae 748 by microdilution method; format: functional; outline: as §2
Staphylococcus aureus [37] = test: Antibacterial activity against Linezolid, methicillin-resistant Staphylococcus aureus 1651 by microdilution method; format: functional; outline: as §2
Serratia marcescens = test: Antibacterial activity against Serratia marcescens 1635 by microdilution method; format: functional; outline: as §2

## Oc1cc(Cl)cc(Cl)c1-n1cc(Cl)c(Cl)c1Cl [NEOPYRROLOMYCIN C]
Pseudomonas aeruginosa [1]
  MIC90: 32 µg/mL (≈ 96.6 µM)
Staphylococcus aureus [2]
  MIC90: 2 µg/mL (≈ 6.03 µM)
HepG2
  Activity: Active
Escherichia coli [3]
  MIC90: 16 µg/mL (≈ 48.3 µM)
Streptococcus pneumoniae [4]
  MIC90: 8 µg/mL (≈ 24.1 µM)
Staphylococcus aureus [5]
  MBC: 8 µg/mL (≈ 24.1 µM)
  MIC90: 2 µg/mL (≈ 6.03 µM)
Klebsiella pneumoniae [6]
  MIC90: 16 µg/mL (≈ 48.3 µM)
Escherichia coli [7]
  MIC90: 16 µg/mL (≈ 48.3 µM)
Staphylococcus aureus [8]
  MIC90: 1 µg/mL (≈ 3.02 µM)
Enterococcus faecium [9]
  MIC90: 2 µg/mL (≈ 6.03 µM)
NHDF
  CC90: 43 µg/mL (≈ 130 µM)

## Oc1cc(Cl)c(Cl)cc1-n1cc(Cl)c(Cl)c1Cl [NEOPYRROLOMYCIN D]
Pseudomonas aeruginosa [1]
  MIC90: 32 µg/mL (≈ 96.6 µM)
Staphylococcus aureus [2]
  MIC90: 2 µg/mL (≈ 6.03 µM)
HepG2
  Activity: Active
Escherichia coli [3]
  MIC90: 16 µg/mL (≈ 48.3 µM)
Streptococcus pneumoniae [4]
  MIC90: 8 µg/mL (≈ 24.1 µM)
Staphylococcus aureus [5]
  MBC: 8 µg/mL (≈ 24.1 µM)
  MIC90: 2 µg/mL (≈ 6.03 µM)
Klebsiella pneumoniae [6]
  MIC90: 16 µg/mL (≈ 48.3 µM)
Escherichia coli [7]
  MIC90: 16 µg/mL (≈ 48.3 µM)
Staphylococcus aureus [8]
  MIC90: 2 µg/mL (≈ 6.03 µM)
Enterococcus faecium [9]
  MIC90: 4 µg/mL (≈ 12.1 µM)
NHDF
  CC90: 43 µg/mL (≈ 130 µM)

## CN[C@H](CC(C)C)C(=O)N[C@H]1C(=O)N[C@@H](CC(N)=O)C(=O)N[C@H]2C(=O)N[C@H]3C(=O)N[C@H](C(=O)N[C@H](C(=O)O)c4cc(O)cc(O)c4-c4cc3ccc4O)[C@H](O)c3ccc(c(Cl)c3)Oc3cc2cc(c3O[C@@H]2O[C@H](CO)[C@@H](O)[C@H](O)[C@H]2O[C@H]2C[C@](C)(N)[C@H](O)[C@H](C)O2)Oc2ccc(cc2Cl)[C@H]1O [VANCOMYCIN]
Streptococcus agalactiae
  MIC90: 0.5 µg/mL (≈ 0.345 µM)
Escherichia coli [10]
  MIC90: > 64 µg/mL
Staphylococcus aureus [11]
  MIC90: 1 µg/mL (≈ 0.69 µM)
Enterococcus faecium [12]
  MIC90: 2 µg/mL (≈ 1.38 µM)
Staphylococcus aureus [13]
  MIC90: 2 µg/mL (≈ 1.38 µM)
Klebsiella pneumoniae [14]
  MIC90: > 64 µg/mL
Staphylococcus aureus [15]
  MIC90: 8 µg/mL (≈ 5.52 µM)
Enterococcus faecium [16]
  MIC90: > 64 µg/mL
Haemophilus influenzae [17]
  MIC90: > 64 µg/mL
Streptococcus pneumoniae [18]
  MIC90: 0.25 µg/mL (≈ 0.173 µM)
Haemophilus influenzae [19]
  MIC90: > 64 µg/mL
Enterococcus faecalis
  MIC90: > 64 µg/mL
Streptococcus pneumoniae [20]
  MIC90: 0.25 µg/mL (≈ 0.173 µM)
Streptococcus pneumoniae [21]
  MIC90: 1 µg/mL (≈ 0.69 µM)
Moraxella catarrhalis
  MIC90: > 64 µg/mL
Staphylococcus aureus [22]
  MIC90: 0.12 µg/mL (≈ 0.0828 µM)
Escherichia coli [23]
  MIC90: > 64 µg/mL
Streptococcus pneumoniae [24]
  MIC90: 0.5 µg/mL (≈ 0.345 µM)
[25]
  MIC90: 2 µg/mL (≈ 1.38 µM)
Staphylococcus aureus [26]
  MIC90: 16 µg/mL (≈ 11 µM)
Staphylococcus aureus [27]
  MIC90: 2 µg/mL (≈ 1.38 µM)
Streptococcus pyogenes
  MIC90: 0.5 µg/mL (≈ 0.345 µM)
Streptococcus pneumoniae [28]
  MIC90: 0.5 µg/mL (≈ 0.345 µM)
[29]
  MIC90: 4 µg/mL (≈ 2.76 µM)
Streptococcus pneumoniae [30]
  MIC90: 0.2 µg/mL (≈ 0.138 µM)
Pseudomonas aeruginosa [31]
  MIC90: > 64 µg/mL
Klebsiella pneumoniae [32]
  MIC90: > 64 µg/mL
[33]
  MIC90: 2 µg/mL (≈ 1.38 µM)
Staphylococcus aureus [34]
  MIC90: 1 µg/mL (≈ 0.69 µM)
[35]
  MIC90: 64 µg/mL (≈ 44.2 µM)
Streptococcus pneumoniae [36]
  MIC90: 0.5 µg/mL (≈ 0.345 µM)
Staphylococcus aureus [37]
  MIC90: 1 µg/mL (≈ 0.69 µM)
Serratia marcescens
  MIC90: > 64 µg/mL
